In ChEMBL document CHEMBL3091458, “Design, synthesis, and biological evaluation of 1,2,4-triazole bearing 5-substituted biphenyl-2-sulfonamide derivatives as potential antihypertensive candidates” (Bioorg Med Chem, 2013):
pIC50: −log10 of the molar value.

Columns and labels:
[1] = Displacement of [125I]-Ang-2 from AT2 receptor in porcine myometrial membranes after 1.5 hrs; assay type: cell membranes, Sus scrofa
Summary of the method: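 Membranes were made from porcine uteri (myometrium). AT1 binding was blocked by adding losartan. [125I]Ang II binding ran in 50 mM Tris-HCl pH 7.4 with 100 mM NaCl, 10 mM MgCl2, 1 mM EDTA, 0.025% bacitracin and 0.2% BSA, at 25 °C for 1.5 h. Bound ligand was caught on GF/C filters, washed with cold Tris and gamma-counted. IC50 was the concentration displacing 50% of specific binding. Run in triplicate.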

[2] = Displacement of [125I]-Ang-2 from AT1 receptor in rat liver membranes after 1.5 hrs; assay type: cell membranes, Membrane
[3] = target: T1, Type-2 angiotensin II receptor (Homo sapiens, UniProt P50052); assay: Binding affinity to AT2 receptor (unknown origin)
T1 sequence (P50052 whole entry): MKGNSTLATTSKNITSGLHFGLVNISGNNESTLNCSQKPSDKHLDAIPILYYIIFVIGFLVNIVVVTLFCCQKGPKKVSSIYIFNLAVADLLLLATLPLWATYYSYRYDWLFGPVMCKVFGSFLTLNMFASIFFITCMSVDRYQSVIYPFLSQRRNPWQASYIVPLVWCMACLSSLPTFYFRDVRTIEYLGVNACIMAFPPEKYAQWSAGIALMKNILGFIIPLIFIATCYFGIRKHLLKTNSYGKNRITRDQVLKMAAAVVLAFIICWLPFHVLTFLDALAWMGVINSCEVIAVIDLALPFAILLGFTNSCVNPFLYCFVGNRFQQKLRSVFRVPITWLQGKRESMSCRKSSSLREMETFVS

[4] = target: T2, Type-1 angiotensin II receptor (Homo sapiens, UniProt P30556); assay: Binding affinity to AT1 receptor (unknown origin)
T2 sequence (P30556 whole entry): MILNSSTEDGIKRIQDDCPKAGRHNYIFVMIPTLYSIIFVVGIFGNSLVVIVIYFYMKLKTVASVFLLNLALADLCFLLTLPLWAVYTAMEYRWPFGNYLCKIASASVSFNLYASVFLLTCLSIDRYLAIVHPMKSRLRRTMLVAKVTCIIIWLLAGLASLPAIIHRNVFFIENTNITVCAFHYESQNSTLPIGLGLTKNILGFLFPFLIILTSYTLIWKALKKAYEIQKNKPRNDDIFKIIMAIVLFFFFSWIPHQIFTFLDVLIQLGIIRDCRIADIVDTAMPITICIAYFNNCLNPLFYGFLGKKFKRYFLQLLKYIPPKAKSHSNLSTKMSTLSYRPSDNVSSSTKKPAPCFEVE

Rattus norvegicus [5] = assay: Toxicity in renal spontaneously hypertensive rat model assessed as reduction of heart rate at 20 mg/kg, po measured at 8 hrs by tail-cuff method relative to control; assay type: organism-based; parameters: dose 20 mg/kg, route oral; conditions: in vivo
Summary of the method: (§1)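 Spontaneously hypertensive rats were dosed orally with the test agent at 20 mg/kg, with a saline-dosed control group. SAP, DAP, MAP and heart rate were recorded before dosing and at 1, 2, 4, 6 and 8 h after. Change was taken as the post-dose value minus the pre-dose value. Significance was judged against the control at p < 0.1 and p < 0.05.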

Rattus norvegicus [6] = assay: Toxicity in renal spontaneously hypertensive rat model assessed as reduction of heart rate at 20 mg/kg, po measured at 6 hrs by tail-cuff method relative to control; assay type: organism-based; parameters: dose 20 mg/kg, route oral; conditions: in vivo; summary of the method: as §1
Rattus norvegicus [7] = assay: Toxicity in renal spontaneously hypertensive rat model assessed as reduction of heart rate at 20 mg/kg, po measured at 4 hrs by tail-cuff method relative to control; assay type: organism-based; parameters: dose 20 mg/kg, route oral; conditions: in vivo; summary of the method: as §1
Rattus norvegicus [8] = assay: Toxicity in renal spontaneously hypertensive rat model assessed as reduction of heart rate at 20 mg/kg, po measured at 2 hrs by tail-cuff method relative to control; assay type: organism-based; parameters: dose 20 mg/kg, route oral; conditions: in vivo; summary of the method: as §1
Rattus norvegicus [9] = assay: Toxicity in renal spontaneously hypertensive rat model assessed as reduction of heart rate at 20 mg/kg, po measured at 1 hr by tail-cuff method relative to control; assay type: organism-based; parameters: dose 20 mg/kg, route oral; conditions: in vivo; summary of the method: as §1
Rattus norvegicus [10] = assay: Antihypertensive activity in renal spontaneously hypertensive rat model assessed as reduction of mean arterial pressure at 20 mg/kg, po measured at 6 hrs by tail-cuff method relative to control; assay type: functional, Artery; summary of the method: as §1
Rattus norvegicus [11] = assay: Antihypertensive activity in renal spontaneously hypertensive rat model assessed as reduction of mean arterial pressure at 20 mg/kg, po measured at 4 hrs by tail-cuff method relative to control; assay type: functional, Artery; summary of the method: as §1
Rattus norvegicus [12] = assay: Antihypertensive activity in renal spontaneously hypertensive rat model assessed as reduction of mean arterial pressure at 20 mg/kg, po measured at 1 hr by tail-cuff method relative to control; assay type: functional, Artery; summary of the method: as §1
Rattus norvegicus [13] = assay: Antihypertensive activity in renal spontaneously hypertensive rat model assessed as reduction of diastolic arterial pressure at 20 mg/kg, po measured at 8 hrs by tail-cuff method relative to control; assay type: functional, Artery; summary of the method: as §1
Rattus norvegicus [14] = assay: Antihypertensive activity in renal spontaneously hypertensive rat model assessed as reduction of diastolic arterial pressure at 20 mg/kg, po measured at 6 hrs by tail-cuff method relative to control; assay type: functional, Artery; summary of the method: as §1
Rattus norvegicus [15] = assay: Antihypertensive activity in renal spontaneously hypertensive rat model assessed as reduction of diastolic arterial pressure at 20 mg/kg, po measured at 4 hrs by tail-cuff method relative to control; assay type: functional, Artery; summary of the method: as §1
Rattus norvegicus [16] = assay: Antihypertensive activity in renal spontaneously hypertensive rat model assessed as reduction of diastolic arterial pressure at 20 mg/kg, po measured at 2 hrs by tail-cuff method relative to control; assay type: functional, Artery; summary of the method: as §1
Rattus norvegicus [17] = assay: Antihypertensive activity in renal spontaneously hypertensive rat model assessed as reduction of diastolic arterial pressure at 20 mg/kg, po measured at 1 hr by tail-cuff method relative to control; assay type: functional, Artery; summary of the method: as §1
Rattus norvegicus [18] = assay: Antihypertensive activity in renal spontaneously hypertensive rat model assessed as reduction of systolic arterial pressure at 20 mg/kg, po measured at 8 hrs by tail-cuff method relative to control; assay type: functional, Artery; summary of the method: as §1
Rattus norvegicus [19] = assay: Antihypertensive activity in renal spontaneously hypertensive rat model assessed as reduction of systolic arterial pressure at 20 mg/kg, po measured at 6 hrs by tail-cuff method relative to control; assay type: functional, Artery; summary of the method: as §1
Rattus norvegicus [20] = assay: Antihypertensive activity in renal spontaneously hypertensive rat model assessed as reduction of systolic arterial pressure at 20 mg/kg, po measured at 4 hrs by tail-cuff method relative to control; assay type: functional, Artery; summary of the method: as §1
Rattus norvegicus [21] = assay: Antihypertensive activity in renal spontaneously hypertensive rat model assessed as reduction of systolic arterial pressure at 20 mg/kg, po measured at 2 hrs by tail-cuff method relative to control; assay type: functional, Artery; summary of the method: as §1
Rattus norvegicus [22] = assay: Antihypertensive activity in renal spontaneously hypertensive rat model assessed as reduction of systolic arterial pressure at 20 mg/kg, po measured at 1 hr by tail-cuff method relative to control; assay type: functional, Artery; summary of the method: as §1
Rattus norvegicus [23] = assay: Antihypertensive activity in renal spontaneously hypertensive rat model assessed as reduction of mean arterial pressure at 20 mg/kg, po measured at 8 hrs by tail-cuff method relative to control; assay type: functional, Artery; summary of the method: as §1
Rattus norvegicus [24] = assay: Antihypertensive activity in renal spontaneously hypertensive rat model assessed as reduction of mean arterial pressure at 20 mg/kg, po measured at 2 hrs by tail-cuff method relative to control; assay type: functional, Artery; summary of the method: as §1

pIC50 [1] | pIC50 [2] | SMILES | further results
6.97 | < 5.00 | CCCCC(=O)NS(=O)(=O)c1ccc(C)cc1-c1ccc(Cn2cncn2)cc1 | 
7.19 | < 5.00 | CCOC(=O)NS(=O)(=O)c1ccc(C)cc1-c1ccc(Cn2cncn2)cc1 | 
6.54 | < 5.00 | Cc1ccc(S(=O)(=O)NC(=O)OC(C)(C)C)c(-c2ccc(Cn3cncn3)cc2)c1 | 
7.80 | < 5.00 | CCCCOC(=O)NS(=O)(=O)c1ccc(C)cc1-c1ccc(Cn2cncn2)cc1 | 
< 5.00 | < 5.00 | Cc1ccc(S(=O)(=O)NC(=O)OCc2ccccc2)c(-c2ccc(Cn3cncn3)cc2)c1 | 
6.93 | < 5.00 | CCOC(=O)NS(=O)(=O)c1ccc(CN(CC)CC)cc1-c1ccc(Cn2cncn2)cc1 | 
8.00 | < 5.00 | CCCCOC(=O)NS(=O)(=O)c1ccc(CN(CC)CC)cc1-c1ccc(Cn2cncn2)cc1 | 
< 5.00 | < 5.00 | CCN(CC)Cc1ccc(S(=O)(=O)NC(=O)OCc2ccccc2)c(-c2ccc(Cn3cncn3)cc2)c1 | 
< 5.00 | < 5.00 | CCCCOC(=O)NS(=O)(=O)c1ccc(CC(C)C)cc1-c1ccc(N)cc1 | 
< 5.00 | < 5.00 | CCCCOC(=O)NS(=O)(=O)c1ccc(CC(C)C)cc1-c1ccc(NC)cc1 | 
< 5.00 | < 5.00 | CCCCOC(=O)NS(=O)(=O)c1ccc(CC(C)C)cc1-c1ccc(NCC)cc1 | 
< 5.00 | < 5.00 | CCCCOC(=O)NS(=O)(=O)c1ccc(CC(C)C)cc1-c1ccc(NCCC)cc1 | 
 |  | CCCCc1nn(C)c(=O)n1Cc1ccc(-n2cccc2-c2nnn[nH]2)cc1 | pIC50 [3]: < 5.00; pIC50 [4]: 8.60
9.40 | < 5.00 | CCCCOC(=O)NS(=O)(=O)c1sc(CC(C)C)cc1-c1ccc(Cn2ccnc2)cc1 [BULOXIBUTID] | 
< 5.00 | 7.07 | CCCCc1nc(Cl)c(CO)n1Cc1ccc(-c2ccccc2-c2nnn[nH]2)cc1 [LOSARTAN] | Activity (Rattus norvegicus [5]): -13.2 bpm; Activity (Rattus norvegicus [6]): -14.05 bpm; Activity (Rattus norvegicus [7]): -10.57 bpm; Activity (Rattus norvegicus [8]): -7.1 bpm; Activity (Rattus norvegicus [9]): -2 bpm; Activity (Rattus norvegicus [10]): -19.12 mmHg; Activity (Rattus norvegicus [11]): -15.13 mmHg; Activity (Rattus norvegicus [12]): -3.05 mmHg; Activity (Rattus norvegicus [13]): -13.09 mmHg; Activity (Rattus norvegicus [14]): -17.58 mmHg; Activity (Rattus norvegicus [15]): -14.25 mmHg; Activity (Rattus norvegicus [16]): -8.96 mmHg; Activity (Rattus norvegicus [17]): -7.76 mmHg; Activity (Rattus norvegicus [18]): -14.02 mmHg; Activity (Rattus norvegicus [19]): -20.23 mmHg; Activity (Rattus norvegicus [20]): -15.55 mmHg; Activity (Rattus norvegicus [21]): -5.21 mmHg; Activity (Rattus norvegicus [22]): -2.8 mmHg; Activity (Rattus norvegicus [23]): -14.55 mmHg; Activity (Rattus norvegicus [24]): -7.33 mmHg
